The record followed here is ChEMBL document CHEMBL4619801, “Discovery of Phthalazinone Derivatives as Novel Hepatitis B Virus Capsid Inhibitors” (J Med Chem, 2020).

pIC50: −log10 of the molar value. Calls of active or inactive are those of the source. The calls are words filed in the database; no cut-off is given here. Some results are limits rather than exact numbers.

What is called CC50 is the concentration that lowers cell viability or growth by half. For orientation: pIC50 means the negative decadic logarithm of the IC50, by convention in mol/L. Broadly, the IC90 is the point of the concentration-response curve where the effect stands at 90%. As a reminder, the Kp is the ratio of the level in a tissue or fluid to that in plasma or blood. One may read the half-life as the time in which the quantity being followed falls by half. Read a low half-life as rapid decline. The term clearance denotes a measure of how efficiently the substance is removed, as volume per time. The low end stands for inefficient removal, the high end for efficient removal. For orientation: AUC(0-inf) means total exposure, with the tail of the curve extrapolated.

Data set [1] is described as follows: Cytotoxicity in human HepG2.2.15 cells assessed as reduction in cell viability incubated for 8 days by MTT assay. In kind it is cell-based, HepG2 2.2.15. Summed up: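 This was run in the same 8-day HepG2.2.15 cultures. After the medium was removed, MTT was added (final 2.5 mg/mL) for 1 h at 37 °C. Cells were lysed in 10% SDS/50% DMF, pH 7.2, and OD was read at 570 nm to give % cell death. CC50 was averaged with SD from at least two independent determinations.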

Data set [2] relates to Hepatitis B virus. Put plainly: Antiviral activity against HBV infected in human HepG2.2.15 cells assessed as reduction in cytoplasmic HBV-DNA replication at cytotoxic CC50 level incubated for 8 days by real-time PCR analysis. To be noted: HepG2 2.2.15. In kind it is functional, organism-based. Background: Quantitative PCR measures a nucleic acid by following its amplification.

Data set [3] concerns Hepatitis B virus. The data set can be described thus: Antiviral activity against HBV infected in human HepG2.2.15 cells assessed as reduction in cytoplasmic HBV-DNA replication incubated for 8 days by real-time PCR analysis. The following applies: HepG2 2.2.15, 192 h. In kind it is functional, organism-based.
The test system of data set [4] is Hepatitis B virus. The data set can be described thus: Antiviral activity against HBV infected in human HepG2.2.15 cells assessed as reduction in capsid associated DNAs at 1 uM by agarose gel electrophoresis method. In kind it is functional, organism-based. To be noted: HepG2 2.2.15. An outline of the steps:
(§1)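 HepG2.2.15 cells treated at indicated concentrations for 8 days. Intracellular capsids resolved on 1.8% native agarose gel; capsid mobility compared with untreated cells, and capsid-associated HBV DNA detected in situ.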

Data set [5] is described as follows: Drug level in CD1 mouse liver at 20 mg/kg, po dosed as single administration measured after 1 to 8 hrs. In kind it is ADME, organism-based. To be noted: in vivo. Summed up: (§2)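 ICR (CD-1) mice were dosed orally at 20 mg/kg. At set times (1, 3, 8 and 24 h), blood was taken from the heart and portal vein under isoflurane anesthesia and spun to plasma. Livers were removed after portal vein perfusion, rinsed in saline, weighed and homogenized in saline (5 mL/g). Samples were analysed by UPLC–MS/MS in positive electrospray mode.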

Data set [6] is described as follows: Drug level in CD1 mouse liver at 20 mg/kg, po dosed as single administration measured after 24 hrs. In kind it is ADME, organism-based. The following applies: in vivo. An outline of the steps: as §2
For data set [7], the system named is Hepatitis B virus. Put plainly: Antiviral activity against HBV infected in human HepG2.2.15 cells assessed as reduction in relaxed circular form of viral DNA at 0.06 to 1 uM incubated for 8 days by Southern blotting analysis. In kind it is functional, organism-based. The following applies: HepG2 2.2.15. An outline of the steps:
(§3)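 HepG2.2.15 cells grown in 12-well plates were treated at the indicated concentrations for 8 days. HBV DNA was extracted from intracellular capsids and detected by Southern blot hybridization with a DIG-labeled HBV genomic fragment probe. Relaxed circular (rc) and single-stranded (ss) replication intermediates were read from the blot.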

For data set [8], the system named is Hepatitis B virus. Put plainly: Antiviral activity against HBV infected in human HepG2.2.15 cells assessed as reduction in single-stranded form of viral DNA at 0.06 to 1 uM incubated for 8 days by Southern blotting analysis. In kind it is functional, organism-based. To be noted: HepG2 2.2.15. An outline of the steps:
as §3

Data set [9] can be described thus: Drug level in CD1 mouse liver at 20 mg/kg, po dosed as single administration measured after 8 hrs. In kind it is ADME, organism-based. The following applies: read-out: Drug uptake. An outline of the steps: as §2
The nature of data set [10]: Ratio of drug level in liver to plasma of CD1 mouse at 20 mg/kg, po dosed as single administration measured after 8 hrs. In kind it is ADME, organism-based. Summed up:
as §2

The test system of data set [11] is Hepatitis B virus. The data set can be described thus: Antiviral activity against HBV infected in human HepG2.2.15 cells assessed as increase in faster-migrating capsids levels at 0.13 to 1 uM by agarose gel electrophoresis method. In kind it is functional, organism-based. The following applies: HepG2 2.2.15. Summed up: as §1
Data set [12] deals with Hepatitis B virus. Put plainly: Antiviral activity against HBV infected in human HepG2.2.15 cells assessed as reduction in capsid associated DNAs at 0.13 to 1 uM by agarose gel electrophoresis method. In kind it is functional, organism-based. To be noted: HepG2 2.2.15. Summed up: as §1
The subject of data set [13] is Hepatitis B virus. The data set can be described thus: Antiviral activity against HBV in AAV8-HBV-transduced Balb/c mouse assessed as reduction in HBV DNA level in plasma at 50 to 150 mg/kg, po BID for 4 weeks. In kind it is functional, organism-based. Summed up:
(§4)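 Male Balb/c mice (6−8 weeks, SPF) given one iv tail-vein injection of recombinant AAV carrying HBV 1.1 genome (10¹¹ viral genome equivalents); after 5 weeks, stably viremic mice dosed orally for 4 weeks. […] Weekly blood sampling; plasma HBV DNA by real-time PCR; Dunnett's test versus vehicle.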

For data set [14], the system named is Hepatitis B virus. Put plainly: Antiviral activity against HBV in AAV8-HBV-transduced Balb/c mouse assessed as reduction in HBV DNA level in plasma at 150 mg/kg, po BID for 4 weeks relative to control. In kind it is functional. Summed up:
as §4

In data set [15] the test system is Hepatitis B virus. Put plainly: Antiviral activity against HBV in AAV8-HBV-transduced Balb/c mouse assessed as reduction in HBV DNA level in plasma at 100 mg/kg, po BID for 4 weeks relative to control. In kind it is functional, organism-based. Summed up:
as §4

Data set [16] concerns mouse (Mus musculus). The data set can be described thus: Half life in mouse at 2 mg/kg, iv dosed as single administration. The following applies: in vivo.
For data set [17], the system named is mouse (Mus musculus). The data set can be described thus: Observed clearance in mouse at 2 mg/kg, iv dosed as single administration. To be noted: in vivo.
Data set [18] concerns mouse (Mus musculus). Put plainly: AUC (0 to infinity) in mouse at 2 mg/kg, iv dosed as single administration. The following applies: in vivo.
For data set [19], the system named is mouse (Mus musculus). The data set can be described thus: AUC (0 to infinity) in mouse at 20 mg/kg, po dosed as single administration. To be noted: in vivo.
Data set [20] concerns mouse (Mus musculus). Put plainly: Observed volume of distribution at steady state in mouse at 2 mg/kg, iv dosed as single administration. The following applies: in vivo, read-out: Vdss.
The subject of data set [21] is Hepatitis B virus. Put plainly: Antiviral activity against HBV infected in human HepG2.2.15 cells assessed as reduction in capsid associated DNAs at 5 uM by agarose gel electrophoresis method. In kind it is functional, organism-based. To be noted: HepG2 2.2.15. An outline of the steps:
as §1

`COc1cc(-c2ccc(F)nc2F)nn(Cc2ccc(Cl)cc2)c1=O`: the CC50 at 192 h in data set [1] was 92200 nM. The result with Hepatitis B virus [2] was inactive.
Regarding `CNc1ccc(-c2nn(Cc3ccc(C#N)cc3)c(=O)c3ccccc23)c(F)n1`, the CC50 at 192 h in data set [1] was more than 100000 nM. Moreover, in the data set with Hepatitis B virus [3], the negative-log IC50 (pIC50) is 6.27 and the IC90 is more than 10000 nM.
`O=c1c(C2CC2)cc(-c2ccc(F)nc2F)nn1Cc1ccc(Cl)cc1`: in data set [1], the CC50 at 192 h worked out at 39800 nM. Also, the pIC50 with Hepatitis B virus [3] was 4.45.
For the compound `N#Cc1ccc(Cn2nc(-c3cc(Cl)c(NC[C@H](O)CO)nc3F)c3ccccc3c2=O)cc1`, in data set [1], the CC50 at 192 h was more than 100000 nM. In the data set on Hepatitis B virus [3], the pIC50 was 7.66 and the IC90 was 1010 nM.
As for `COC(=O)C1=C(C)NC(c2ncc(F)cc2F)=N[C@H]1c1ccc(F)cc1Cl`, the outcome with Hepatitis B virus [4] was Active. In the data set on Hepatitis B virus [3], the pIC50 was 7.38.
With `Cc1cc(-c2ccc(F)nc2F)cn(Cc2ccc(Cl)cc2)c1=O`, the 50% cytotoxic concentration (CC50) at 192 h in data set [1] was 90800 nM. The negative logarithm of the IC50 (pIC50) with Hepatitis B virus [3] is 5.26.
For `N#Cc1ccc(Cn2nc(-c3ccc(F)nc3F)c3ccccc3c2=O)cc1`, the Drug uptake entry in [5] was “Active”; in data set [6], “Not Active”. For the same compound, the Activity result in the data set with Hepatitis B virus [7] and in the data set with Hepatitis B virus [8] was “Dose-dependent effect” each time. In [1], the 50% cytotoxic concentration (CC50) at 192 h was more than 100000 nM. Besides, in the data set with Hepatitis B virus [3], the pIC50 was 6.92.
Take `N#Cc1ccc(Cn2nc(-c3cc(Cl)c(NCC(O)CO)nc3F)c3ccccc3c2=O)cc1` (centres undefined): the concentration at 8 h in [9] worked out at 5950 ng/g. In addition, in data set [10], the Kp at 8 h was 4. For the same compound, the Activity entry with Hepatitis B virus [7], with Hepatitis B virus [8], in the data set with Hepatitis B virus [12] and in the data set with Hepatitis B virus [13] was “Dose-dependent effect” throughout. The outcome in the data set on Hepatitis B virus [11] and in the data set with Hepatitis B virus [15] was Active. In the data set with Hepatitis B virus [14], the “log(activity)” value was 2.67. Also, the CC50 at 192 h in data set [1] was more than 100000 nM. Also, the pIC50 in the data set on Hepatitis B virus [3] is 7.85. Moreover, the 90% effect concentration (IC90) in the data set on Hepatitis B virus [3] came out at 390 nM. Further, the half-life in the data set with mouse (Mus musculus) [16] was 2.52 h. This compound displayed a clearance with mouse (Mus musculus) [17] of 4.1 mL/min/kg. Further, the figures for the total exposure AUC(0-inf) in the data set on mouse (Mus musculus) [18] and in the data set with mouse (Mus musculus) [19] were 8250 ng·h/mL and 49800 ng·h/mL, respectively. In the data set on mouse (Mus musculus) [20], the Vd came to 0.766 L/kg.
`COC(=O)c1cc(-c2ccc(F)nc2F)nn(Cc2ccc(Cl)cc2)c1=O`: the 50% cytotoxic concentration (CC50) at 192 h in data set [1] is more than 100000 nM. Also, the outcome in the data set with Hepatitis B virus [2] was inactive.
Regarding `O=c1c2ccccc2c(-c2ccc(F)nc2F)nn1Cc1ccc(Cl)cc1`, in data set [1], the CC50 at 192 h stood at 36700 nM. For the same compound, the pIC50 with Hepatitis B virus [3] was 6.52.
For the compound `COc1ccccc1/C(Br)=C(/NC(=O)c1ccc([N+](=O)[O-])cc1)C(=O)N1CCCCC1`, the outcome in the data set with Hepatitis B virus [21] was Active. In addition, in data set [1], the cytotoxic concentration (CC50) at 192 h was more than 20000 nM. The pIC50 in the data set with Hepatitis B virus [3] is 6.06.
As to `Cc1c(-c2ccc(F)nc2F)nn(Cc2ccc(Cl)cc2)c(=O)c1C`, the cytotoxic concentration (CC50) at 192 h in data set [1] worked out at 52900 nM. In addition, in the data set with Hepatitis B virus [3], the negative logarithm of the IC50 (pIC50) was 5.91.
Take `COCCNc1ccc(-c2nn(Cc3ccc(C#N)cc3)c(=O)c3ccccc23)c(F)n1`: in data set [1], the CC50 at 192 h was more than 100000 nM. In the data set on Hepatitis B virus [3], the negative-log IC50 (pIC50) was 6.37 and the 90% effect concentration (IC90) is more than 10000 nM.
As to `Cn1cc(-c2ccc(F)nc2F)nc(Cc2ccc(Cl)cc2)c1=O`, the half-maximal cytotoxic concentration (CC50) at 192 h in [1] was more than 100000 nM. Moreover, the pIC50 with Hepatitis B virus [3] is 5.72.
Consider `N#Cc1ccc(Cn2nc(-c3cc(Cl)c(NCCC(=O)O)nc3F)c3ccccc3c2=O)cc1`, for which the CC50 at 192 h in data set [1] was more than 100000 nM. In the data set on Hepatitis B virus [3], the pIC50 is 6.59 and the IC90 worked out at 4020 nM.
Take `COCCNc1nc(F)c(-c2nn(Cc3ccc(C#N)cc3)c(=O)c3ccccc23)cc1Cl`: the Activity result in the data set on Hepatitis B virus [7] and in the data set on Hepatitis B virus [8] was “Dose-dependent effect” throughout. The CC50 at 192 h in data set [1] was more than 100000 nM. In the data set on Hepatitis B virus [3], the pIC50 is 7.42. The concentration for an effect of 90% (IC90) with Hepatitis B virus [3] is 350 nM. The compound further had a half-life with mouse (Mus musculus) [16] of 3.09 h. The compound further returned a clearance in the data set with mouse (Mus musculus) [17] of 11.1 mL/min/kg. In addition, the area under the curve AUC(0-inf) amounted to 3070 ng·h/mL in the data set on mouse (Mus musculus) [18] and 850 ng·h/mL with mouse (Mus musculus) [19]. Besides, in the data set with mouse (Mus musculus) [20], the Vd is 3.09 L/kg.
